Bridge positions count the residues as written; N and C are the ends. Square brackets hold non-standard residues; d marks the D form. Peptide text beside a SMILES is read from it. Phe(4-Cl) = N[C@@H](Cc1ccc(Cl)cc1)C(=O)O; Phe(4-F) = N[C@@H](Cc1ccc(F)cc1)C(=O)O; dPhe(4-F) = N[C@H](Cc1ccc(F)cc1)C(=O)O; 2Nal = N[C@@H](Cc1ccc2ccccc2c1)C(=O)O; Bta = N[C@@H](Cc1csc2ccccc12)C(=O)O; 3Pal = N[C@@H](Cc1cccnc1)C(=O)O; Tle = CC(C)(C)[C@H](N)C(=O)O; Nle = CCCC[C@H](N)C(=O)O
Legend:
[1] = biological target: Somatostatin receptor type 2 (Homo sapiens, UniProt P30874); test: The compound was tested for binding affinity against human Somatostatin receptor type 2
Method in brief: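 Membranes from CHO-K1 cells transfected with the cloned human sst2. Incubated 30 min at 37 °C with 0.05 nM [125I]MK-678 in HEPES pH 7.4 with BSA, MgCl2, Trasylol, bacitracin and PMSF. Filtration on PEI-soaked GF/C filters. Nonspecific binding defined with 1.0 μM SRIF. Mean ± SEM; single values are from one experiment.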

[2] = biological target: Somatostatin receptor type 5 (Homo sapiens, UniProt P35346); test: The compound was tested for binding affinity against human Somatostatin receptor type 5
Method in brief: (§1)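 Membranes from CHO-K1 cells transfected with the cloned human receptor. Terminated by filtration on PEI-soaked GF/C filters. Nonspecific binding defined with 1.0 μM SRIF. Mean ± SEM; single values are from one experiment.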

[3] = biological target: Somatostatin receptor type 1 (Homo sapiens, UniProt P30872); test: The compound was tested for binding affinity against human Somatostatin receptor type 1; method in brief: as §1
[4] = biological target: Somatostatin receptor type 3 (Homo sapiens, UniProt P32745); test: The compound was tested for binding affinity against human Somatostatin receptor type 3
Method in brief: (§2)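 CHO-K1 cells stably transfected (calcium phosphate) with cloned human sst3 or sst4. Membranes made in ice-cold 50 mM Tris-HCl, resuspended in 10 mM Tris-HCl, then incubated 30 min at 37 °C with 0.05 nM [125I]Tyr11-SRIF in HEPES pH 7.4 with BSA, MgCl2 and protease inhibitors. Filtered on GF/C; nonspecific binding with 1.0 µM SRIF. Mean ± SEM, or one experiment.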

[5] = biological target: Somatostatin receptor type 4 (Homo sapiens, UniProt P31391); test: The compound was tested for binding affinity against human Somatostatin receptor type 4; method in brief: as §2
Chain of Somatostatin receptor type 4 (P31391 whole entry): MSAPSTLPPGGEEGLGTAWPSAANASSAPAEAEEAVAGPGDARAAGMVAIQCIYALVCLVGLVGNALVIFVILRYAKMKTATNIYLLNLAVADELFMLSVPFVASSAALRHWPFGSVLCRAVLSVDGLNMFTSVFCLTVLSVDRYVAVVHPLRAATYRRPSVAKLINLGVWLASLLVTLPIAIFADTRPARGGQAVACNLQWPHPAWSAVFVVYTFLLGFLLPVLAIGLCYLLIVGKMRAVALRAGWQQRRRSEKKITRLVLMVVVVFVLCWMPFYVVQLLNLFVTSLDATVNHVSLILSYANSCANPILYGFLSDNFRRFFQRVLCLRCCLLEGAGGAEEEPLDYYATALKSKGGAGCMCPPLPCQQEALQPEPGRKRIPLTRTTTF

Chain of Somatostatin receptor type 5 (P35346 whole entry): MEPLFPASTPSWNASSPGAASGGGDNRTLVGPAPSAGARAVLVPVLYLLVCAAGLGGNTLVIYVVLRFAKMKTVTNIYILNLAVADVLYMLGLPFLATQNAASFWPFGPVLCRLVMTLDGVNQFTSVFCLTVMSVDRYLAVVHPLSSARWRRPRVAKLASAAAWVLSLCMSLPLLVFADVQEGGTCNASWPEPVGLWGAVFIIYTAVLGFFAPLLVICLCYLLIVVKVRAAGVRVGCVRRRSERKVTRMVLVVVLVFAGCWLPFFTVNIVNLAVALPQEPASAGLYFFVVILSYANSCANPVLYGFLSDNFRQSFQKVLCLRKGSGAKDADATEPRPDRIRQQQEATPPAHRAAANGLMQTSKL
Chain of Somatostatin receptor type 3 (P32745 whole entry): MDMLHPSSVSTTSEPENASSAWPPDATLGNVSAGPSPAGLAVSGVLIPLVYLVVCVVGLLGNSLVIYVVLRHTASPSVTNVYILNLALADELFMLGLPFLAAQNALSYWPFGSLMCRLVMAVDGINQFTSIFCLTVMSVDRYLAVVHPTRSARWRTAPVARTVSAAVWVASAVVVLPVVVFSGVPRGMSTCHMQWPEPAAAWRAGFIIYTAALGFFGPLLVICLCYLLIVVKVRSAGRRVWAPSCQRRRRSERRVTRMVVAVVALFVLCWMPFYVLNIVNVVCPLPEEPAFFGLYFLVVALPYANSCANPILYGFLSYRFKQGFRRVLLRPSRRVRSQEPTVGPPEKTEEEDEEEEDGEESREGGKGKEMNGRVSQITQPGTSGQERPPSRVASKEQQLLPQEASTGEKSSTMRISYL
Chain of Somatostatin receptor type 1 (P30872 whole entry): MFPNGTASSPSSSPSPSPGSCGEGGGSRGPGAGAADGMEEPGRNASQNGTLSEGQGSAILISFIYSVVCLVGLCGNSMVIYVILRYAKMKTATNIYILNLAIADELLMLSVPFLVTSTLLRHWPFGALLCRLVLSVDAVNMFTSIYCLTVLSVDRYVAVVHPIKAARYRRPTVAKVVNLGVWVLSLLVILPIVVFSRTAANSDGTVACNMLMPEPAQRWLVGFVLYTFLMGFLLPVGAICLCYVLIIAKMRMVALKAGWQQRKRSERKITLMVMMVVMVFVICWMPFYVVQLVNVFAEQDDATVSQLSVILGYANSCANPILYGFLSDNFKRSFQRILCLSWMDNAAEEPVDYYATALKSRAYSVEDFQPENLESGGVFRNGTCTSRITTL
Chain of Somatostatin receptor type 2 (P30874 whole entry): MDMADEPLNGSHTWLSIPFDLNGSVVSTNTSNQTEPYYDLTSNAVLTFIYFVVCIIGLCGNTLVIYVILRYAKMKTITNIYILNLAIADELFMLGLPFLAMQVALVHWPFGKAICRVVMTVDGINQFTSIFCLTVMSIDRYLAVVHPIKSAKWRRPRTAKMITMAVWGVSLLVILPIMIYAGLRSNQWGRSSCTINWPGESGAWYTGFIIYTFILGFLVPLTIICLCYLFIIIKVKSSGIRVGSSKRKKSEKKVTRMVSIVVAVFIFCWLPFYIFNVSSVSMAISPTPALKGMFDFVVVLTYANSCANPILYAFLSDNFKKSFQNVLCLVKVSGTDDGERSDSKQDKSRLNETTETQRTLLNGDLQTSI

Ki [1]	Ki [2]	Ki [3]	Ki [4]	Ki [5]	SMILES
0.069 µM	0.376 µM	1.06 µM	0.166 µM	> 1 µM	CC(C)[C@@H]1NC(=O)[C@H](CCCCN)NC(=O)[C@@H](Cc2c[nH]c3ccccc23)NC(=O)[C@H](Cc2cccnc2)NC(=O)[C@H](NC(=O)[C@@H](N)Cc2ccc3ccccc3c2)CSSC[C@@H](C(=O)N[C@@H](Cc2ccc(F)cc2)C(N)=O)NC1=O
0.037 µM	0.725 µM	> 1 µM	1.6 µM	> 1 µM	CC(C)[C@@H]1NC(=O)[C@H](CCCCN)NC(=O)[C@@H](Cc2c[nH]c3ccccc23)NC(=O)[C@H](Cc2cccnc2)NC(=O)[C@H](NC(=O)[C@@H](N)Cc2ccc3ccccc3c2)CSSC[C@@H](C(=O)N[C@H](C(N)=O)C(c2ccccc2)c2ccccc2)NC1=O
0.203 µM	1.86 µM	1.2 µM	0.379 µM	> 1 µM	C[C@@H]1NC(=O)[C@H](CCCCN)NC(=O)[C@@H](Cc2c[nH]c3ccccc23)NC(=O)[C@H](Cc2cccnc2)NC(=O)[C@H](NC(=O)[C@@H](N)Cc2ccc3ccccc3c2)CSSC[C@@H](C(=O)N[C@@H](Cc2ccc3ccccc3c2)C(N)=O)NC1=O
0.035 µM	0.287 µM	0.484 µM	0.271 µM	> 1 µM	CC(C)[C@@H]1NC(=O)[C@H](CCCCN)NC(=O)[C@@H](Cc2c[nH]c3ccccc23)NC(=O)[C@H](Cc2cccnc2)NC(=O)[C@H](NC(=O)[C@@H](N)Cc2ccc(F)cc2)CSSC[C@@H](C(=O)N[C@@H](Cc2ccc3ccccc3c2)C(N)=O)NC1=O
0.025 µM	0.24 µM	> 1 µM	0.085 µM	1.59 µM	CC(C)[C@@H]1NC(=O)[C@H](CCCCN)NC(=O)[C@@H](Cc2c[nH]c3ccccc23)NC(=O)[C@H](Cc2cccnc2)NC(=O)[C@H](NC(=O)[C@@H](N)Cc2ccc(Cl)cc2)CSSC[C@@H](C(=O)N[C@@H](Cc2ccc3ccccc3c2)C(N)=O)NC1=O
> 1 µM	0.847 µM	0.172 µM	0.152 µM	1.04 µM	CC[C@H](C)[C@@H]1NC(=O)[C@H](CCCCN)NC(=O)[C@@H](Cc2c[nH]c3ccccc23)NC(=O)[C@H](Cc2cccnc2)NC(=O)[C@H](NC(=O)[C@@H](N)Cc2ccc3ccccc3c2)CSSC[C@@H](C(=O)N[C@@H](Cc2ccc3ccccc3c2)C(N)=O)NC1=O (H-[2Nal][dC][3Pal][dW]KIC[2Nal]-NH2; disulfide 2-7)
0.035 µM	0.631 µM	> 1 µM	0.371 µM	0.145 µM	CC(C)(C)[C@@H]1NC(=O)[C@H](CCCCN)NC(=O)[C@@H](Cc2c[nH]c3ccccc23)NC(=O)[C@H](Cc2cccnc2)NC(=O)[C@H](NC(=O)[C@@H](N)Cc2ccc3ccccc3c2)CSSC[C@@H](C(=O)N[C@@H](Cc2ccc3ccccc3c2)C(N)=O)NC1=O (H-[2Nal][dC][3Pal][dW]K[Tle]C[2Nal]-NH2; disulfide 2-7)
0.012 µM	0.52 µM	> 1 µM	0.1 µM	0.895 µM	CC(C)(C)[C@@H]1NC(=O)[C@H](CCCCN)NC(=O)[C@@H](Cc2c[nH]c3ccccc23)NC(=O)[C@H](Cc2cccnc2)NC(=O)[C@H](NC(=O)[C@@H](N)Cc2ccc(Cl)cc2)CSSC[C@@H](C(=O)N[C@@H](Cc2ccc3ccccc3c2)C(N)=O)NC1=O (H-[Phe(4-Cl)][dC][3Pal][dW]K[Tle]C[2Nal]-NH2; disulfide 2-7)
0.026 µM	0.535 µM	> 1 µM	0.231 µM	> 1 µM	CC(C)(C)[C@@H]1NC(=O)[C@H](CCCCN)NC(=O)[C@@H](Cc2c[nH]c3ccccc23)NC(=O)[C@H](Cc2cccnc2)NC(=O)[C@H](NC(=O)[C@@H](N)Cc2ccc(F)cc2)CSSC[C@@H](C(=O)N[C@@H](Cc2ccc3ccccc3c2)C(N)=O)NC1=O (H-[Phe(4-F)][dC][3Pal][dW]K[Tle]C[2Nal]-NH2; disulfide 2-7)
0.132 µM	0.26 µM	> 1 µM	0.555 µM	0.888 µM	CC(C)(C)[C@@H]1NC(=O)[C@H](CCCCN)NC(=O)[C@@H](Cc2c[nH]c3ccccc23)NC(=O)[C@H](Cc2cccnc2)NC(=O)[C@H](NC(=O)[C@H](N)Cc2ccc(F)cc2)CSSC[C@@H](C(=O)N[C@@H](Cc2ccc3ccccc3c2)C(N)=O)NC1=O (H-[dPhe(4-F)][dC][3Pal][dW]K[Tle]C[2Nal]-NH2; disulfide 2-7)
0.031 µM	0.173 µM	1.95 µM	0.269 µM	0.847 µM	CC(C)[C@H]1NC(=O)[C@H](CCCCN)NC(=O)[C@@H](Cc2c[nH]c3ccccc23)NC(=O)[C@H](Cc2c[nH]cn2)NC(=O)C(NC(=O)[C@@H](N)Cc2ccc(F)cc2)CSSCC(C(=O)N[C@@H](Cc2ccc(F)cc2)C(N)=O)NC1=O (stereo in doubt)
0.103 µM	0.734 µM	0.06 µM	0.397 µM	> 1 µM	CC(C)[C@H]1NC(=O)[C@H](CCCCN)NC(=O)[C@@H](Cc2c[nH]c3ccccc23)NC(=O)[C@H](Cc2c[nH]cn2)NC(=O)C(NC(=O)[C@@H](N)Cc2cccc(F)c2)CSSCC(C(=O)N[C@@H](Cc2cccc(F)c2)C(N)=O)NC1=O (stereo in doubt)

The remaining lines, values behind:

SMILES	Ki [1]	Ki [2]	Ki [3]	Ki [4]	Ki [5]
CC(C)[C@@H]1NC(=O)[C@H](CCCCN)NC(=O)[C@@H](Cc2c[nH]c3ccccc23)NC(=O)[C@H](Cc2cccnc2)NC(=O)[C@H](NC(=O)[C@@H](N)Cc2ccc(I)cc2)CSSC[C@@H](C(=O)N[C@@H](Cc2ccc(I)cc2)C(N)=O)NC1=O	0.032 µM	0.048 µM	0.575 µM	0.018 µM	0.436 µM
CC(C)[C@@H]1NC(=O)[C@H](CCCCN)NC(=O)[C@@H](Cc2c[nH]c3ccccc23)NC(=O)[C@H](Cc2cccnc2)NC(=O)[C@H](NC(=O)[C@@H](N)Cc2ccc(F)cc2)CSSC[C@@H](C(=O)N[C@@H](Cc2ccc(F)cc2)C(N)=O)NC1=O	0.02 µM	0.369 µM	0.435 µM	0.12 µM	> 1 µM
CC(C)[C@@H]1NC(=O)[C@H](CCCCN)NC(=O)[C@@H](Cc2c[nH]c3ccccc23)NC(=O)[C@H](Cc2ccc(O)cc2)NC(=O)[C@H](NC(=O)[C@@H]2Cc3ccccc3CN2)CSSC[C@@H](C(=O)N2Cc3ccccc3C[C@H]2C(N)=O)NC1=O	0.345 µM	> 1 µM	1.03 µM	0.802 µM	> 1 µM
CC(C)(C)[C@@H]1NC(=O)[C@H](CCCCN)NC(=O)[C@@H](Cc2c[nH]c3ccccc23)NC(=O)[C@H](Cc2cccnc2)NC(=O)[C@H](NC(=O)[C@@H](N)Cc2c[nH]c3ccccc23)CSSC[C@@H](C(=O)N[C@@H](Cc2ccc3ccccc3c2)C(N)=O)NC1=O (H-W[dC][3Pal][dW]K[Tle]C[2Nal]-NH2; disulfide 2-7)	0.084 µM	2.25 µM	> 1 µM	0.21 µM	> 1 µM
CCCC[C@@H]1NC(=O)[C@H](CCCCN)NC(=O)[C@@H](Cc2c[nH]c3ccccc23)NC(=O)[C@H](Cc2cccnc2)NC(=O)[C@H](NC(=O)[C@@H](N)Cc2ccc3ccccc3c2)CSSC[C@@H](C(=O)N[C@@H](Cc2ccc3ccccc3c2)C(N)=O)NC1=O (H-[2Nal][dC][3Pal][dW]K[Nle]C[2Nal]-NH2; disulfide 2-7)	0.076 µM	0.814 µM	0.845 µM	0.126 µM	0.672 µM
CC(C)[C@@H]1NC(=O)[C@H](CCCCN)NC(=O)[C@@H](Cc2c[nH]c3ccccc23)NC(=O)[C@H](Cc2csc3ccccc23)NC(=O)[C@H](NC(=O)[C@@H](N)Cc2ccc3ccccc3c2)CSSC[C@@H](C(=O)N[C@@H](Cc2ccc3ccccc3c2)C(N)=O)NC1=O (H-[2Nal][dC][Bta][dW]KVC[2Nal]-NH2; disulfide 2-7)	0.418 µM	1.4 µM	> 1 µM	0.709 µM	> 1 µM
C[C@@H](O)[C@@H]1NC(=O)[C@H](CCCCN)NC(=O)[C@@H](Cc2c[nH]c3ccccc23)NC(=O)[C@@H](Cc2ccccn2)NC(=O)C(NC(=O)[C@@H](N)Cc2ccc(Cl)cc2)CSSCC(C(=O)N[C@@H](Cc2ccc3ccccc3c2)C(N)=O)NC1=O (stereo in doubt)	0.014 µM	0.07 µM	1.03 µM	0.053 µM	> 1 µM
CC(C)[C@H]1NC(=O)[C@H](CCCCN)NC(=O)[C@@H](Cc2c[nH]c3ccccc23)NC(=O)[C@H](Cc2c[nH]cn2)NC(=O)C(NC(=O)[C@@H](N)Cc2ccccc2F)CSSCC(C(=O)N[C@@H](Cc2ccccc2F)C(N)=O)NC1=O (stereo in doubt)	0.176 µM	0.972 µM	0.037 µM	0.382 µM	> 1 µM
CC(C)[C@@H]1NC(=O)[C@H](CCCCN)NC(=O)[C@@H](Cc2c[nH]c3ccccc23)NC(=O)[C@H](Cc2ccc(O)c(I)c2)NC(=O)C(NC(=O)[C@@H](N)Cc2ccc3ccccc3c2)CSSCC(C(=O)N[C@@H](Cc2ccc3ccccc3c2)C(N)=O)NC1=O (stereo in doubt)	0.194 µM	0.468 µM	> 1 µM	0.482 µM	> 1 µM
CC(C)[C@H]1NC(=O)[C@H](CCCCN)NC(=O)[C@@H](Cc2c[nH]c3ccccc23)NC(=O)[C@H](Cc2c[nH]cn2)NC(=O)C(NC(=O)[C@@H](N)Cc2c(F)c(F)c(F)c(F)c2F)CSSCC(C(=O)N[C@@H](Cc2c(F)c(F)c(F)c(F)c2F)C(N)=O)NC1=O (stereo in doubt)	0.637 µM	0.926 µM	0.069 µM	0.124 µM	> 1 µM
